Experimental data from different studies.
Observed: metabolic stability
Host: human

SMILES	test system	conditions	half-life
C#Cc1nc(C(=O)N2CCC(NC(=O)c3cnc(-c4ccccc4)s3)(c3nc4ccccc4n3C)CC2)cs1	liver microsomes	–	~20 min
CC(=O)c1c(C)c2cnc(Nc3ccc(C4CCN(CCS(C)(=O)=O)CC4)cn3)nc2n(C2CCCC2)c1=O	liver S9	–	85.6 min
Cc1[nH]c(C)c(S(=O)(=O)Nc2ccc(S(=O)(=O)F)c(Cl)c2)c1C(=O)N1CCC(F)(F)C1	liver microsomes	–	22 min
C[C@]12CC[C@H]3[C@@H](CCC4=CC(=O)CC[C@@]43C)[C@@H]1CC[C@@H]2O	liver microsomes	–	21.7 min
CC(c1cncnc1)n1c(=S)[nH]c2ccc(Cl)cc2c1=O (stereo not shown)	liver microsomes	1 µM, pH 7.4	> 186 min
Cc1ncc2n1-c1ccc(Cl)cc1C(c1ccccc1F)=NC2	hepatocytes	–	92.6 min
O=c1c2cc(Cl)c(CO)cc2[nH]c(=S)n1Cc1cncnc1	liver microsomes	1 µM, pH 7.4	71.8 min
Cc1[nH]c(C)c(S(=O)(=O)Nc2ccc(S(F)(F)(F)(F)F)cc2)c1C(=O)N1CCC(F)(F)C1	liver microsomes	–	26.3 min
O=c1[nH]c2ccccc2n1C1CCN(CCCC(c2ccc(F)cc2)c2ccc(F)cc2)CC1	liver microsomes	100 ng/mL	201 min
CC(C)CC(=O)OC[C@H]1O[C@@](C#N)(c2ccc3c(N)ncnn23)[C@H](O)[C@@H]1O	hepatocytes	–	< 4.36 min
